Usually ED50 stands for the midpoint of the dose-response relation. As usually defined, the inhibition in vivo is the drop in the measured response relative to a control, in per cent. The low end stands for a response near the control, the high end for a response far below the control. In general, Inhibition refers to the relative decrease from the control value, in per cent. Lower therefore signals a weak effect.

The text below walks through data of ChEMBL document CHEMBL1144887, “Indanylidenes. 1. Design and synthesis of (E)-2-(4,6-difluoro-1-indanylidene)acetamide, a potent, centrally acting muscle relaxant with antiinflammatory and analgesic activity” (J Med Chem, 2003).

Common to all, as to type: functional
The species named for experiment [1] is Mus musculus. Description: Ratio of rotarod to Straub-tail activity, which indicates the dose exhibiting muscle relaxant activity versus that producing sedation. An outline of the steps: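 Ratio of rotorod ED50 (po) to Straub tail ED50 (po), both measured in mice with oral dosing. Indicates separation between the muscle-relaxant dose and the sedating dose.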
On the technique in general: In the rotarod test animals must keep their balance on a rotating rod.

The test system of experiment [2] is Mus musculus. Description: Effective dose required for muscle relaxation by oral administration in mouse using Straub-tail (ST) assay. An outline of the steps:
(§1)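 Mouse morphine-induced Straub tail assay, scoring inhibition of sacro-coccygeus dorsalis contraction. Dosed ip or po, generally at a minimum of three doses with N = 6 animals per dose group.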

The subject of experiment [3] is Rattus norvegicus. Description: Percent inhibition for analgesic activity by trypsin-induced hyperalgesia assay at 20 mg/kg by oral administration in rats. In a few lines: (§2)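 Rat trypsin-induced hyperalgesia (mild analgesia). Percent inhibition at a single oral dose of 20 mg/kg. Each compound tested two or three times; average variation approximately 5%.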
Experiment [4] has as its system Rattus norvegicus. Description: Antiinflammatory activity in cells using Carrageenan pleurisy assay by oral administration. An outline of the steps:
(§3)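 Rat carrageenan pleurisy, 3 h. Compounds given orally, with separate read-outs for pleural cell counts and edema. ED50 reported in mg/kg po. Each compound tested two or three times; average variation approximately 10%.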

Experiment [5] has as its system Rattus norvegicus. Description: Antiinflammatory activity in edema by Carrageenan pleurisy assay by oral administration. In a few lines:
as §3

Experiment [6] deals with Rattus norvegicus. Description: Effective dose required for analgesic activity by trypsin-induced hyperalgesia assay at 20 mg/kg by oral administration in rats. In a few lines:
(§4)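 Rat trypsin-induced hyperalgesia (mild analgesia) with oral dosing. ED50 reported in mg/kg po. Each compound tested two or three times; average variation approximately 5%.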

The subject of experiment [7] is Mus musculus. The experiment can be described thus: (§5) Percent effect profile muscle relaxation at 100 mg/kg by intraperitoneal administration in mouse using Straub-tail (ST) assay. To be noted: ip. An outline of the steps: (§6)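 Mouse morphine-induced Straub tail assay, scoring inhibition of sacro-coccygeus dorsalis contraction. Single ip dose of 100 mg/kg; percent effect reported. Compounds above 50% inhibition were then tested orally.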

Experiment [8] has as its system Mus musculus. Description: Sedation caused by oral administration was estimated using rotarod (RR) assay. In a few lines:
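Mouse rotorod test for sedation, oral dosing, generally at a minimum of three doses with N = 6 animals per dose group.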

Experiment [9] relates to Rattus norvegicus. Description: Percent inhibition for analgesic activity by trypsin-induced hyperalgesia assay at 20 mg/kg by oral administration in rats. In a few lines: as §2
The subject of experiment [10] is Rattus norvegicus. Description: Antiinflammatory activity in edema by Carrageenan pleurisy assay by oral administration at 20 mg/kg. In a few lines:
(§7)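 Rat carrageenan pleurisy, 3 h. Single oral dose of 20 mg/kg, with separate read-outs for pleural cell counts and edema as percent inhibition. Each compound tested two or three times; average variation approximately 10%.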

For experiment [11], the system named is Rattus norvegicus. Description: Antiinflammatory activity in cells by Carrageenan pleurisy assay by oral administration at 20 mg/kg. An outline of the steps: as §7
The test system of experiment [12] is Mus musculus. The description is as §5. To be noted: ip. An outline of the steps: as §6
The source holds these as a separate data set.

The test system of experiment [13] is Mus musculus. The experiment can be described thus: Effective dose required for muscle relaxation by intraperitoneal administration in mouse using Straub-tail (ST) assay. As to conditions: for ED50: ip. In a few lines:
as §1

Experiment [14] is described as follows: Effective dose required to produce analgesic activity in the phalanges algesia assay by oral administration.
A short description of experiment [15]: Effective dose required to produce analgesic activity in the trypsin hyperalgesia assay by oral administration. An outline of the steps:
as §4

The nature of experiment [16]: Effective dose required to produce analgesic activity in the adjuvant arthritis hyperalgesia assay by oral administration.

With `NC(=O)/C=C1\CCc2cc(F)c(F)cc21`, the Ratio in the experiment listed under Mus musculus [1] is 1.3. Besides, the ED50 in the experiment with Mus musculus [2] was 64 mg/kg; with Rattus norvegicus [4], 13 mg/kg; in the experiment with Rattus norvegicus [5], 17 mg/kg; with Rattus norvegicus [6], 19 mg/kg; in the experiment with Mus musculus [8], 82 mg/kg. Also, testing at 20 mg/kg in the experiment on Rattus norvegicus [3] gave an inhibition in vivo of 62%. This molecule registered an inhibition in vivo at 100 mg/kg in the experiment with Mus musculus [7] of 100%.
As to `NC(=O)/C=C1\CCc2cc(F)cc(F)c21`, in the experiment filed under Mus musculus [1], the Ratio came to 1.8. Moreover, the figures for the inhibition in vivo at 20 mg/kg in the experiment with Rattus norvegicus [9], in the experiment with Rattus norvegicus [10] and in the experiment with Rattus norvegicus [11] were 93%, 55% and 54%, respectively. Also, the ED50 in the experiment with Mus musculus [2] was 44 mg/kg; in the experiment with Rattus norvegicus [6] it was 10 mg/kg; in the experiment with Mus musculus [8] it was 81 mg/kg. In addition, 100 mg/kg produced 100% inhibition in vivo with Mus musculus [12].
On to `Cc1cccc2c1CC/C2=C\C(N)=O`, for which the inhibition in vivo at 20 mg/kg in the experiment on Rattus norvegicus [9] worked out at 25%; with Rattus norvegicus [10], 13%; in the experiment on Rattus norvegicus [11] it was 15%. This molecule also registered an ED50 with Mus musculus [2] above 100 mg/kg. In the experiment on Mus musculus [13], this molecule came in with an Inhibition of 100%.
In the case of `NC(=O)/C=C1\CCc2c(F)cccc21`, the results for the inhibition in vivo at 20 mg/kg in the experiment with Rattus norvegicus [9], in the experiment on Rattus norvegicus [10] and in the experiment with Rattus norvegicus [11] were 68%, 34% and 40%, respectively. Moreover, the ED50 was above 100 mg/kg in the experiment on Mus musculus [2] and 13 mg/kg with Rattus norvegicus [6]. For the same molecule, 100 mg/kg produced 63% inhibition in vivo with Mus musculus [12].
As for `NC(=O)/C=C1\CCc2ccc(Cl)cc21`, the Ratio in the experiment listed under Mus musculus [1] is listed as 2. For the same molecule, the ED50 in the experiment on Mus musculus [2] is 98 mg/kg; with Rattus norvegicus [4], 27 mg/kg; in the experiment with Rattus norvegicus [5], 33 mg/kg; in the experiment with Mus musculus [13], 40 mg/kg; in the experiment on Mus musculus [8], 221 mg/kg.
For `NC(=O)/C=C1/CCc2ccccc21`, it took a dose of 44 mg/kg to reach the 50% effect level in the experiment on Mus musculus [13] (ED50).
`CN(C)C(=O)/C=C1\CCc2ccc(F)cc21`: at 20 mg/kg the inhibition in vivo in the experiment on Rattus norvegicus [9] was 88%. The ED50 with Mus musculus [2] was above 100 mg/kg; with Rattus norvegicus [4], 16 mg/kg; in the experiment on Rattus norvegicus [5], 12 mg/kg; in the experiment with Rattus norvegicus [6] it was 5 mg/kg. This molecule gave an inhibition in vivo at 100 mg/kg in the experiment with Mus musculus [7] of 100%.
`O=C(/C=C1\CCc2ccccc21)NC1CC1`: the Ratio in the experiment listed under Mus musculus [1] was 1.6. The ED50 in the experiment on Mus musculus [2] was 150 mg/kg; with Mus musculus [13], 71 mg/kg; in the experiment on Mus musculus [8], 235 mg/kg.
For the molecule `COc1ccc2c3c1O[C@H]1[C@@H](O)C=C[C@H]4[C@@H](C2)N(C)CC[C@@]341` [CODEINE], the ED50 in [14] was 27 mg/kg; in experiment [15], 33 mg/kg; in experiment [16], 25 mg/kg.
As to `O=C(/C=C/c1cccc(F)c1)NC1CC1` [CINFLUMIDE], the Ratio in the experiment filed under Mus musculus [1] is on record as 1.2. For the same molecule, the inhibition in vivo at 20 mg/kg in the experiment on Rattus norvegicus [9], with Rattus norvegicus [10] and in the experiment with Rattus norvegicus [11] was below 20% throughout. Besides, the ED50 was 156 mg/kg in the experiment with Mus musculus [2], 63 mg/kg in the experiment with Mus musculus [13] and 189 mg/kg with Mus musculus [8].
